For 20 compounds, ILS, IC50 and Mitotic index results are on record in ChEMBL document CHEMBL1122127, “New anticancer agents: synthesis of 1,2-dihydropyrido[3,4-b]pyrazines (1-deaza-7,8-dihydropteridines)” (1982).

Experiment [1] relates to Mus musculus. Kind of experiment: Increase in life span at the highest nontoxic dose against P-388 tumor cell […] at 90 mg/kg. It is filed as functional. The note with it: P388. In outline:
(§1)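 Mice bearing lymphocytic leukemia P-388 (parental or drug-resistant sublines). The reported value is the increase in life span at the highest nontoxic dose tested.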

Experiment [2] deals with Mus musculus. Nature of the experiment: Increase in life span at the highest nontoxic dose against P-388 tumor cell after 1,5,9 day at 30 mg/kg. The note with it: P388. It is filed as functional. In outline: as §1
Experiment [3] has as its system L1210. Nature of the experiment: Inhibitory concentration against proliferation of cultured lymphoid leukemia L1210 cells during 48 hrs. It is filed as functional. Conditions: Mus musculus, L1210, 48 h; read-out: ID50 (the source's name).
Experiment [4] deals with Mus musculus. Kind of experiment: Increase in life span at the highest nontoxic dose against P-388 tumor cell […] at 100 mg/kg. In kind it is functional. The note with it: P388. A digest of the protocol: as §1
The subject of experiment [5] is L1210. Kind of experiment: Fraction of cell population of cultured lymphoid leukemia L1210 cells in mitosis at a dose of 0.03 uM after 12 hr. In kind it is functional, Mus musculus.
For experiment [6], the system named is Mus musculus. Kind of experiment: Increase in life span at the highest nontoxic dose against P-388 tumor cell after 1-5 days at 12 mg/kg. It is filed as functional. Conditions: P388. A digest of the protocol: as §1
Experiment [7] has as its system Mus musculus. Nature of the experiment: Increase in life span at the highest nontoxic dose against P-388 tumor cell after 1,5,9 day at 6.25 mg/kg. The note with it: P388.
Experiment [8] has as its system L1210. Nature of the experiment: Fraction of cell population of cultured lymphoid leukemia L1210 cells in mitosis at a dose of 0.3 uM after 24 hr. In kind it is functional, Mus musculus.
Experiment [9] relates to Mus musculus. Nature of the experiment: Increase in life span at the highest nontoxic dose against P-388 tumor cell after 1,5,9 day at 12.5 mg/kg. It is filed as functional. The note with it: P388. A digest of the protocol: as §1
Experiment [10] concerns Mus musculus. Nature of the experiment: Increase in life span at the highest nontoxic dose against P-388 tumor cell […] at 200 mg/kg. It is filed as functional. The note with it: P388. A digest of the protocol:
as §1

The test system of experiment [11] is Mus musculus. Nature of the experiment: Increase in life span at the highest nontoxic dose against P-388 tumor cell […] was determined at 100 mg/kg. In kind it is functional. Conditions: P388. A digest of the protocol:
as §1

The subject of experiment [12] is Mus musculus. Kind of experiment: Increase in life span at the highest nontoxic dose against P-388 tumor cell […] at 67 mg/kg. Conditions: P388. It is filed as functional. A digest of the protocol:
as §1

The test system of experiment [13] is Mus musculus. Kind of experiment: Increase in life span at the highest nontoxic dose against P-388 tumor cell […] at 25 mg/kg. It is filed as functional. The note with it: P388. A digest of the protocol: as §1
Experiment [14] has as its system L1210. Kind of experiment: Fraction of cell population of cultured lymphoid leukemia L1210 cells in mitosis at a dose of 0.3 uM after 12 hr. It is filed as functional, Mus musculus.
Experiment [15] has as its system L1210. Kind of experiment: Fraction of cell population of cultured lymphoid leukemia L1210 cells in mitosis at a dose of 0.01 uM after 12 hr. It is filed as functional, Mus musculus.
The subject of experiment [16] is L1210. Kind of experiment: Fraction of cell population of cultured lymphoid leukemia L1210 cells in mitosis at a dose of 0.1 uM after 12 hr. It is filed as functional, Mus musculus.
For experiment [17], the system named is Mus musculus. Nature of the experiment: Increase in life span at the highest nontoxic dose against P-388 tumor cell after 1-9 days at 25 mg/kg. It is filed as functional. Conditions: P388. A digest of the protocol: as §1
Experiment [18] concerns Mus musculus. Kind of experiment: Increase in life span at the highest nontoxic dose against Vincristine-resistant line of P-388 tumor cell […] at 12 mg/kg. In kind it is functional. Conditions: P388. A digest of the protocol: as §1
For experiment [19], the system named is Mus musculus. Kind of experiment: Increase in life span at the highest nontoxic dose against P-388 tumor cell […] at 50 mg/kg. It is filed as functional. Conditions: P388. In outline:
as §1

Experiment [20] concerns Mus musculus. Kind of experiment: Increase in life span at the highest nontoxic dose against methotrexate resistant cell line of P-388 tumor cell […] at 25 mg/kg. It is filed as functional. The note with it: P388. A digest of the protocol:
as §1

Experiment [21] relates to Mus musculus. Nature of the experiment: Increase in life span at the highest nontoxic dose against P-388 tumor cell […] was determined at 25 mg/kg. In kind it is functional. The note with it: P388. A digest of the protocol:
as §1

As to `CCOC(=O)Nc1cc2c(c(N)n1)N=C(c1ccc(C(F)(F)F)cc1)CN2`, the ILS (as a rule, the gain in survival time of treated over control animals, in per cent) at 90 mg/kg with Mus musculus [1] was 0%. In the experiment on Mus musculus [2], this compound had an ILS at 30 mg/kg of 0%. Further, in the experiment with L1210 [3], the IC50 came to 150 nM.

`CCOC(=O)Nc1cc2c(c(N)n1)N=C(CN(C)c1ccc(Cl)cc1)CN2` had an ILS at 100 mg/kg with Mus musculus [4] of 65%. In the experiment with L1210 [5], this compound had a Mitotic index of 0.71. Also, in the experiment with L1210 [3], the IC50 was found to be 14.5 nM.

Take `CCOC(=O)Nc1cc2c(c(N)n1)N=C(c1ccc(N)cc1)CN2`: the IC50 with L1210 [3] came out at 23 nM.

Take `COC(=O)Nc1nc2cc(C(=O)c3cccs3)ccc2[nH]1` [NOCODAZOLE]: the IC50 in the experiment on L1210 [3] was found to be 27 nM.

In the experiment on Mus musculus [6], `CCOC(=O)Nc1cc2c(c(N)n1)N=C(c1ccc(C)cc1)CN2` returned an increase in lifespan (ILS) at 12 mg/kg of 30%. Moreover, the IC50 in the experiment on L1210 [3] was found to be 24 nM.

Regarding `CCOC(=O)Nc1cc2c(c(N)n1)N=C(c1ccc(Cl)cc1)CN2`, the ILS at 6.25 mg/kg in the experiment on Mus musculus [7] is 38%. For the same compound, the Mitotic index with L1210 [8] is 0.26. For the same compound, the increase in lifespan (ILS) at 12.5 mg/kg in the experiment with Mus musculus [9] was determined as 37%. In the experiment with Mus musculus [10], this compound had an increase in lifespan (ILS) at 200 mg/kg of 38%. In addition, the IC50 with L1210 [3] came out at 52 nM.

As for `CCOC(=O)Nc1cc2c(c(N)n1)N=C(c1ccc(C)c(C)c1)CN2`, the IC50 in the experiment on L1210 [3] turned out to be 138 nM.

Turning to `CCOC(=O)Nc1cc2c(c(N)n1)N=C(c1ccc(F)cc1)CN2`, in the experiment on L1210 [3], the IC50 came out at 6.8 nM.

On to `CCOC(=O)Nc1cc2c(c(N)n1)N=C(CN(C)c1ccccc1)CN2`, for which the Mitotic index was determined as 0.8 in the experiment on L1210 [8] and 0.77 in the experiment with L1210 [5]. Besides, the increase in lifespan (ILS) at 100 mg/kg in the experiment on Mus musculus [11] is 114%. In the experiment with Mus musculus [12], this compound gave an increase in life span (ILS) at 67 mg/kg of 90%. In addition, in the experiment with L1210 [3], the IC50 is 8.4 nM.

In the case of `CCOC(=O)Nc1cc2c(c(N)n1)N=C(c1ccc(C)cc1C)CN2`, the IC50 in the experiment on L1210 [3] came to 42 nM.

For `CC[C@]1(O)C[C@H]2CN(CCc3c([nH]c4ccccc34)[C@@](C(=O)OC)(c3cc4c(cc3OC)N(C=O)[C@H]3[C@@](O)(C(=O)OC)[C@H](OC(C)=O)[C@]5(CC)C=CCN6CC[C@]43[C@@H]65)C2)C1` [VINCRISTINE], the IC50 with L1210 [3] was less than 1 nM.

In the case of `CCOC(=O)Nc1cc2c(c(N)n1)N=C(c1ccc(OC)cc1)CN2`, in the experiment with Mus musculus [13], the increase in life span (ILS) at 25 mg/kg is 50%. Also, the IC50 in the experiment on L1210 [3] came out at 4.1 nM.

In the case of `CCOC(=O)Nc1cc2c(c(N)n1)N=C(c1cccc(OC)c1)CN2`, the IC50 in the experiment on L1210 [3] is 1.22 nM.

As for `CCOC(=O)Nc1cc2c(c(N)n1)N=C(c1ccc(-c3ccccc3)cc1)CN2`, the Mitotic index with L1210 [14] was 0.42; in the experiment on L1210 [15], 0.65. This compound also displayed an ILS at 25 mg/kg in the experiment on Mus musculus [13] of 36%. In addition, the IC50 with L1210 [3] was 6.1 nM.

Turning to `CCOC(=O)Nc1cc2c(c(N)n1)N=C(c1cc(OC)c(OC)c(OC)c1)CN2`, the IC50 in the experiment with L1210 [3] is 78 nM.

As for `CCOC(=O)Nc1cc2c(c(N)n1)N=C(CN(C)c1ccc(C(=O)OC)cc1)CN2`, the Mitotic index with L1210 [14] is 0.61; with L1210 [16] it was 0.44. The compound also had an increase in lifespan (ILS) at 25 mg/kg in the experiment on Mus musculus [17] of 30%. For the same compound, the IC50 with L1210 [3] was 58 nM.

Take `CCOC(=O)Nc1cc2c(c(N)n1)N=C(c1ccccc1)CN2`: the ILS at 12 mg/kg in the experiment on Mus musculus [18] came to 50%. Also, the IC50 with L1210 [3] is 4.7 nM.

Turning to `CCOC(=O)Nc1cc2c(c(N)n1)N=C(c1ccc(Cl)cc1Cl)CN2`, the IC50 with L1210 [3] turned out to be 44 nM.

Turning to `CCOC(=O)Nc1cc2c(c(N)n1)N=C(c1ccc(Cl)c(Cl)c1)CN2`, the IC50 in the experiment with L1210 [3] worked out at 18 nM.

For the compound `CCOC(=O)Nc1cc2c(c(N)n1)N=C(CN(C)c1ccc(OC)cc1)CN2`, the Mitotic index in the experiment on L1210 [14] is 0.49; in the experiment on L1210 [5], 0.64. In the experiment on Mus musculus [19], this compound returned an ILS at 50 mg/kg of 80%. The ILS at 25 mg/kg in the experiment on Mus musculus [20] is 150%; in the experiment on Mus musculus [21] it was 133%. Moreover, in the experiment with L1210 [3], the IC50 is 7.9 nM.
